Consider 97 compounds from ChEMBL document CHEMBL4513216, “Probing the Open Global Health Chemical Diversity Library for Multistage-Active Starting Points for Next-Generation Antimalarials” (ACS Infect Dis, 2020).

A short description of this series: Toxicity liver stage against HepG2, at 10uM. It counts as cell-based. Also on record: test concentration 10 uM, cell line HepG2-A16-CD81EGFP. Particulars: human, HepG2-A16-CD81EGFP cells; read-out: INHIBITION
The method in brief: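 Uninfected HepG2-A16-CD81EGFP cells, 3 × 10^3 per well, 1536-well, plated on prespotted compound at 10 μM final, parasite-free screening media added to match infected plates; puromycin 10 μM positive, DMSO 0.5% negative; run in parallel with 48 h PbLuc assay at 37 °C, 5% CO2; viability by CellTiter-Glo luminescence, normalized to controls.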
With `Cc1ccc(C(=O)N2CC[C@@]3(C[C@@H](NS(C)(=O)=O)CCO3)C2)s1`, the cytotoxicity at 10 µM is -73.9%. Regarding `CS(=O)(=O)c1ccc(Cl)c(C(=O)NCCC2=CCCCC2)c1`, the cytotoxicity at 10 µM is 8.17%.

On to `CS(=O)(=O)CCN1CCSCC1c1ccc(Cl)cc1` (configuration not stated), for which the cytotoxicity at 10 µM was -24.3%. In the case of `CC(C)c1nn(C)c(N2CCOCC2)c1CNC(C)c1ccccn1` (configuration not stated), the cytotoxicity at 10 µM was -6.56%. Turning to `CC(C)c1ccc(OCCNC(=O)c2ccoc2)cc1`, the cytotoxicity at 10 µM was -1.92%.

On to `CCN(CC)CCCNCC1CCOC(C)(C)C1` (configuration not stated), for which the cytotoxicity at 10 µM is -6.01%. The result for `CC(=O)Nc1cccc(Cn2nc(C)nc2C)c1` reads -3.19%; that for `Cc1cc(NC(=O)N2CCOCC2)nn1-c1cccc(Cl)c1`, -1.57%. The result for `CCNC(=O)c1ccc(NC(=O)N(C)Cc2cc(C)on2)c(C)c1` reads 6.2%.

Consider `Cc1ccc(NC2CCN(C(=O)C(C)n3cncn3)CC2)nn1` (configuration not stated), for which the cytotoxicity at 10 µM was -14.2%.

`Cc1cc(N2CCCC(N(C)C)C2)n2nc(C)cc2n1` (configuration not stated): the cytotoxicity at 10 µM was -53.5%.

Consider `CCOc1cc(NC(=O)N2CCC3(CCOCC3)C2)ccc1C`, for which the cytotoxicity at 10 µM worked out at 2.89%. As for `Cc1nc2n(n1)CC(NCc1nc(-c3cccs3)no1)CC2` (configuration not stated), the cytotoxicity at 10 µM is -1.66%.

With `O=C(CC1CSc2nccc(=O)n21)NCc1cc(-c2ccco2)on1` (configuration not stated), the cytotoxicity at 10 µM is -11.3%. Turning to `Cn1ccc(CN2CCC(CO)CC2)cc1=O`, the cytotoxicity at 10 µM stood at 5.1%. On to `Cc1csc(N2CCN(CCCN3CCCC3=O)CC2)n1`, for which the cytotoxicity at 10 µM was 3.92%.

With `CCCNC(=O)c1ccc2c(OC)n(C)nc2c1`, the cytotoxicity at 10 µM is 1.56%. On to `CCc1cccc(NC(=O)CCC(=O)N(C)Cc2nc(C)c[nH]2)c1`, for which the cytotoxicity at 10 µM was -1.92%. For `O=C(c1ccc2[nH]cnc2c1)N1CCC(Oc2ccccn2)CC1`, the cytotoxicity at 10 µM is 1.59%. The result for `Cc1ccc([C@H]2CN(C(C)C)C[C@@H]2NS(=O)(=O)N2CCOCC2)o1` reads -1.01%; that for `O=S(=O)(N1CCOCC1)N1CCCCC1CCn1cccn1` (configuration not stated), -0.302%; that for `Cn1nc(CN2CCCCC(N)C2)c2c(Cl)cccc21` (configuration not stated), -5.99%. For the compound `CN1CCOC[C@H]1c1nc(C(C)(C)C)c[nH]1`, the cytotoxicity at 10 µM was 5.08%. In the case of `CCN1CCN(CCCNc2ncccn2)CC1`, the cytotoxicity at 10 µM was 3.41%. On to `COCCN1C(=O)[C@@H]2CC[C@H]1CN(C(=O)Cc1ccc(O)c(Cl)c1)C2`, for which the cytotoxicity at 10 µM was -4.26%. Turning to `CC1=Nc2c(c(=O)[nH]n2C(C)C)C(c2cccs2)S1` (configuration not stated), the cytotoxicity at 10 µM was determined as 3.67%. For `O=C(COCc1nc(-c2ccncc2)no1)N1CCCCC1`, the cytotoxicity at 10 µM was 5.4%. `Fc1cc(CN2CCOC3(CCOCC3)C2)ccc1OC(F)F`: the cytotoxicity at 10 µM was -11.9%. In the case of `O=C(NCCc1ccccn1)C1=NN(c2ccccc2)C(=O)CN1`, the cytotoxicity at 10 µM is -1.96%.

With `COC(=O)c1ccc2nc(CO[C@H]3CN(CC4CC4)C[C@H]3F)[nH]c2c1`, the cytotoxicity at 10 µM was 2.52%.

In the case of `COc1ccc(NC(C)=O)cc1OCc1cccnc1`, the cytotoxicity at 10 µM is -23.5%. `CCN1CC(CN(C)Cc2nc(-c3ccc(F)cc3)oc2C)CC1=O` (configuration not stated): the cytotoxicity at 10 µM is -2.22%. Take `Cc1ccc(Cc2sc(NC(=O)C(C)S(C)(=O)=O)nc2C)cc1` (configuration not stated): the cytotoxicity at 10 µM was determined as 13.1%. As to `CO[C@H]1CCN(Cc2c(C)noc2C)[C@@H]2CN(Cc3cccnc3)C[C@H]12`, the cytotoxicity at 10 µM turned out to be 5.55%.

In the case of `C=c1ncsc1=C1NN=C(C2CCCN2C(=O)CCn2cccn2)O1` (configuration not stated), the cytotoxicity at 10 µM was 2.29%. With `CN1CCCN(C(C(=O)O)c2ccc3c(c2)OCO3)CC1` (configuration not stated), the cytotoxicity at 10 µM is 1.83%. With `NC(=O)C1CN(Cc2c(O)ccc3oc4c(c23)CCCC4)CCO1` (configuration not stated), the cytotoxicity at 10 µM amounted to 4.48%. Take `Cc1csc2ncc(-c3ccnc(N4CCC[C@H](C(N)=O)C4)n3)c(=O)n12`: the cytotoxicity at 10 µM was -13.3%.

Consider `NS(=O)(=O)c1cc(C(=O)N2CCCCC2)cs1`, for which the cytotoxicity at 10 µM is -0.174%. As to `Cc1cccc(OC2CCN(c3nc(N)nc4[nH]cnc34)CC2)c1`, the cytotoxicity at 10 µM is 35.4%.

With `COc1ccc(NS(=O)(=O)c2cnc(NC(C)=O)s2)cc1`, the cytotoxicity at 10 µM stood at 10.9%. In the case of `O=C(O)c1cncc(Cc2ccccc2F)c1`, the cytotoxicity at 10 µM came to 0.812%. For the compound `CC(=O)NCCc1ccc(S(=O)(=O)Nc2ccc(C)c(F)c2)s1`, the cytotoxicity at 10 µM was found to be 5.72%. The result for `CCc1c(NCc2ccncc2)cnn1CC(C)C` reads 7.81%. As to `CCc1ccc(CN2CCN(c3ccc(Cl)nn3)CC2)nc1`, the cytotoxicity at 10 µM was -2.98%. As for `CN(C)CCOC1CC2(CCN(c3cnccn3)CC2)c2ccccc21` (configuration not stated), the cytotoxicity at 10 µM was -2.69%. Take `CN(C)c1ncc(-c2cc(C(=O)NC(C)(C)CO)n(CC3CC3)c2)cn1`: the cytotoxicity at 10 µM was -13.4%.

In the case of `CC1CC(=O)c2cc(C(=O)N3CCN(C)CC3)c(=O)[nH]c2C1` (configuration not stated), the cytotoxicity at 10 µM was -6.32%. Consider `CS(=O)(=O)NC(=O)c1nnn(-c2cccc(F)c2)c1C1CC1`, for which the cytotoxicity at 10 µM is -3.9%. On to `COc1ccccc1OC1CCN(Cc2ccc(N(C)C)nc2)CC1`, for which the cytotoxicity at 10 µM was -11.8%. As for `O=C(O)C1(Cc2ccccc2F)CCCN(c2ncnc3[nH]ccc23)C1` (configuration not stated), the cytotoxicity at 10 µM was -0.44%. For the compound `Cn1ccc(C(=O)N2CCC(Cc3cccc4cccnc34)C2)n1` (configuration not stated), the cytotoxicity at 10 µM was 2.16%.

For the compound `Cc1nn(C)c(C)c1CCC(=O)N1CCc2sccc2C1`, the cytotoxicity at 10 µM was 16.3%. The result for `COc1ccc(CNCc2ccnc(N3CCOCC3)c2)c(OC)c1` reads -8.92%. Turning to `C[C@@H]1CN(C(=O)CCCN2CCCC2)CC[C@@]1(O)C1CCOCC1`, the cytotoxicity at 10 µM is -0.422%. Regarding `Nc1nccnc1C(=O)N(Cc1ccccc1O)CC1CCCO1` (configuration not stated), the cytotoxicity at 10 µM is -4.45%. Regarding `O=S(=O)(C1CC1)N1Cc2[nH]nc(COCC3CC3)c2C1`, the cytotoxicity at 10 µM amounted to 16.4%. On to `COc1ccc(Cl)cc1C(=O)NC(CC(=O)O)c1cccs1` (configuration not stated), for which the cytotoxicity at 10 µM is -6.16%. For the compound `OC1CCCOC12CCN(CCCOc1ccccc1F)CC2` (configuration not stated), the cytotoxicity at 10 µM worked out at 3.4%. Regarding `CC(C)c1noc(CCC(=O)NCC2CC2)n1`, the cytotoxicity at 10 µM was -28.7%. Consider `O=C(Nc1ccccc1)C1CCCN(c2cc(-n3cncn3)ncn2)C1` (configuration not stated), for which the cytotoxicity at 10 µM is -2.1%. Take `Cc1cc(C(=O)N2CCCC(c3nccn3C)C2)cc(S(N)(=O)=O)c1C` (configuration not stated): the cytotoxicity at 10 µM is 5.5%.

On to `O=C(c1ccc(OCC2CC2)nc1)N1CCCC(n2cccn2)C1` (configuration not stated), for which the cytotoxicity at 10 µM is -12.4%. The result for `Cc1cc(CNC(=O)CN2CCN(C(=O)OC(C)(C)C)CC2)ccc1F` reads -11.2%; that for `COc1cc(C)c(CN2CCC3(CC2)[C@H](O)C[C@@H]3OCCN)cc1C`, 13.6%. For the compound `Cc1occc1C(=O)N1C[C@H](Oc2ccccn2)[C@H]2OCCC[C@H]21`, the cytotoxicity at 10 µM is -110%. On to `CCC(O)CN(CC(=O)NC(=O)NC1CC1)c1ccccc1` (configuration not stated), for which the cytotoxicity at 10 µM was -2.48%. With `CCn1ncnc1C(C)Nc1cc(C2CCNCC2)nc(C)n1` (configuration not stated), the cytotoxicity at 10 µM is -6.77%.

For the compound `COc1ccc2c(c1)OCC(CNC(=O)c1ccc3[nH]nnc3c1)C2` (configuration not stated), the cytotoxicity at 10 µM was -7.72%.

Take `O=C(NCC1CC1)[C@H]1C[C@H]2CN(S(=O)(=O)Cc3ccccc3)C[C@@H]1O2`: the cytotoxicity at 10 µM stood at 7.56%. In the case of `O=C(C1CCCC1)N1CCOc2cccc(F)c21`, the cytotoxicity at 10 µM was -2.54%. As for `O=C(CN1CCOCC1)N(c1ccccc1)c1ccccc1`, the cytotoxicity at 10 µM is -11.8%. The result for `CC(=O)N1CCCCC1c1nc2c(c(N3CCCCC3)n1)CN(C)CC2` (configuration not stated) reads -0.0788%; that for `Cc1ccsc1CNc1ccccc1C(=O)N1CCNC(=O)C1`, -1.68%; that for `CCC(CO)NCc1ccc(-c2ccccc2F)o1` (configuration not stated), -2.49%. As for `O=C(c1ccc2occc2c1)N1CCC(C(=O)O)(n2cccn2)CC1`, the cytotoxicity at 10 µM is -0.657%. For `Cc1cc(C(=O)N2CCC(c3nccn3Cc3ccccn3)CC2)no1`, the cytotoxicity at 10 µM is -1.85%. Consider `CN(C)C(=O)N1Cc2nnn(C)c2C(COCc2cccnc2)C1` (configuration not stated), for which the cytotoxicity at 10 µM is 10.8%. As to `Cc1ccn2ncc(C(=O)N3CCCC(c4cc(C)[nH]n4)C3)c2n1` (configuration not stated), the cytotoxicity at 10 µM was -8.02%. The result for `CN1CC(=O)N(c2cnn(C)c2)CC12CCN(C(=O)c1ccsc1)C2` (configuration not stated) reads -1.37%; that for `CCCS(=O)(=O)N1CCC2(CC1)CN(c1ccccn1)CCO2`, 6.66%.

For the compound `CN(Cc1nnc(-c2cccs2)o1)Cc1nc2c(s1)CCCC2`, the cytotoxicity at 10 µM is 2.4%.

For `CCS(=O)(=O)CC(=O)NC(C)c1ccc(OCCC(C)C)cc1` (configuration not stated), the cytotoxicity at 10 µM came to 5.61%. As to `Cc1nnn2c1COCC(CNC(=O)c1ccc[nH]1)C2` (configuration not stated), the cytotoxicity at 10 µM stood at 2.7%. On to `COc1ccc(CNCC(O)c2cccc(O)c2)cc1Br` (configuration not stated), for which the cytotoxicity at 10 µM was -3.86%.

For `CC(=O)c1ccc(C(=O)N2C[C@@H](CN3CCCC3)[C@@H](CO)C2)cc1`, the cytotoxicity at 10 µM is -0.434%. Consider `CS(=O)(=O)c1ccc(-c2cnc(C3CCCN3)cn2)cc1` (configuration not stated), for which the cytotoxicity at 10 µM is -1.71%. In the case of `Cc1nc(C(C)(C)NCc2ncc(C3CC3)o2)sc1C`, the cytotoxicity at 10 µM worked out at 3.57%.

Turning to `O=C(CCc1nccs1)N1CCN(c2ccccn2)CC1`, the cytotoxicity at 10 µM was -19.7%. `CC(C)N1CCC(N(C)c2ccnc(N(C)C)n2)CC1`: the cytotoxicity at 10 µM is -3.3%.

With `O=S1(=O)COCCN1CCOc1ccc(F)cc1`, the cytotoxicity at 10 µM is -0.505%. With `CC(NC(=O)NCC1(c2ccc(F)cc2)CCCC1)c1nncn1C` (configuration not stated), the cytotoxicity at 10 µM is -6.27%. As for `CCCn1nccc1C(=O)N1CCCC(C(=O)CCc2ccccc2)C1` (configuration not stated), the cytotoxicity at 10 µM was -1.08%. `COc1cc(CNc2ccc(C)c(Cl)c2)ccc1OCC(N)=O`: the cytotoxicity at 10 µM came out at 7.1%. Take `COc1ccc2[nH]nc(CN3CCC(C(=O)N4CCCCC4)CC3)c2c1`: the cytotoxicity at 10 µM is -2.03%. `CC1CCN(C(=O)c2ccnc(-n3cncn3)c2)c2ccccc21` (configuration not stated): the cytotoxicity at 10 µM worked out at 13%. On to `O=C(NCC1CC1)[C@H]1CC[C@@H]2[C@@H](CCN2Cc2ccoc2)O1`, for which the cytotoxicity at 10 µM is -14.1%.
